# High-throughput results as filed in PubChem.
# FN deposit inh – fibronectin deposition inhibition; AH1F fibroblasts, Alexa488-fibronectin deposition fluorescence, overnight; inhibition, % at 12.6 µM; 350,000 tested, 0.086% active; AID 743247;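 active = mean inhibition across replicates of 30% or more, regardless of how many single replicates reach that level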
#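 test system = AH1F fibroblasts assembling fluorescent fibronectin matrix | quantity = 10000 AH1F cells per well | buffer or medium = DMEM plus 2% serum, read in PBS | doses = single dose, pinned | incubation = 1 h cell attachment, overnight exposure to compound and label | detection = fluorescence at 485 nm excitation, 525 nm emission | read-out basis = inhibition from reduced deposited-fibronectin fluorescence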
# APOBEC3A inh – blocks human APOBEC3A ssDNA deamination | recombinant A3A, FAM/TAMRA ssDNA deamination fluorescence | inhibition, % at 20 µM | 330,000 tested, 0.41% active;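 active = at least 40% inhibition at 20 µM here, with at most 30% in a related deaminase screen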
# ABHD5 PLIN5 PPI – inhibitors of human ABHD5-perilipin-5 interaction. Split G. princeps luciferase complementation, luminescence, 4 h. 360,000 tested, 0.78% active. inhibition, % at 4 µM. Q00G26+Q8WTS1. AID 602281;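 active = inhibition above the mean inhibition across every tested compound plus 3 SD, cut at about 22% in these data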
# A3G deaminase – APOBEC3G (human) deaminase inhibition; recombinant A3G, ssDNA deamination FAM/TAMRA fluorescence; inhibition, % at 20 µM; 330,000 tested, 0.28% active;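 active = inhibition of at least 40% at 20 µM, with no more than 30% in the related APOBEC3A deaminase screen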
# ABHD5-PLIN5 conf – confirmation of human ABHD5-PLIN5 interaction inhibitors; biochemical ABHD5-PLIN5 interaction, luminescence; shares compounds with ABHD5 PLIN5 PPI; inhibition, % at 4 µM; 2,200 tested, 67% active; in the data active = inhibition above about 23%
# HNF4 counter – HNF4 split-luciferase signal hit, counter-screen. shares compounds with ABHD5 PLIN5 PPI. HNF4 dimerization, luminescence, biochemical. inhibition, % at 4 µM. 2,200 tested, 77% active. AID 651674;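 active = mean inhibition across replicate wells exceeding the computed hit threshold, cut at about 13% in these data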;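 note: light from luciferase halves that rejoin when HNF4 fusion proteins dimerize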
# Hits are given with their value; i = inactive; nt = no result shown. An excerpt weighted towards active compounds, which were near 1.2% of everything screened.
SMILES,FN deposit inh,APOBEC3A inh,ABHD5 PLIN5 PPI,A3G deaminase,ABHD5-PLIN5 conf,HNF4 counter
Cc1ccc(/C=C/C(=O)NCc2cccs2)o1,i,i,24.5,i,i,18.0
Cc1nnc(SC(C)C(=O)Nc2ncc(Cl)cc2Cl)n1Cc1ccccc1 (configuration not stated),nt,i,57.0,i,i,i
CC(C)(C)Nc1nc(Cl)nc(N(C#N)CN2C(=O)c3ccccc3S2(=O)=O)n1,i,i,32.9,i,29.6,23.9
CO[C@@H]1CN(C)C(=O)c2ccc(NC(=O)C3CCOCC3)cc2OC[C@@H](C)N(C(=O)Nc2ccc(C(F)(F)F)cc2)C[C@H]1C,i,nt,nt,nt,nt,nt
c1ccc(Sc2ccccn2)cc1,i,i,i,i,nt,nt
C[C@H]1CCCCO[C@@H](CN(C)Cc2ccc(C(=O)O)cc2)[C@@H](C)CN([C@@H](C)CO)C(=O)c2cc(NC(=O)Nc3ccccc3)ccc2O1,i,nt,nt,nt,nt,nt
NS(=O)(=O)c1ccc(CCNC(=O)c2cc(-c3ccco3)nc3ccccc23)cc1,i,i,25.2,i,22.4,22.1
CN(C)CCCN(C(=O)CCc1ccccc1)c1nc2ccc(Cl)cc2s1,i,i,39,i,24,i
COC(=O)c1ccc(NC(=O)c2ccc(NC(=O)c3ccco3)cc2)cc1,nt,i,i,i,nt,nt
Brc1ccc2nc(-c3ccco3)c(Cc3ccccc3)n2c1,i,nt,59.1,nt,63.3,94.6
CCCCC(=O)Nc1ccc(Br)cn1,i,i,i,i,nt,nt
C[C@H]1CN([C@@H](C)CO)C(=O)c2cc(N(C)C)ccc2O[C@@H]1CN(C)CC1CCCCC1,i,nt,nt,nt,nt,nt
Oc1ccc2sc(-c3ccccc3O)c(-c3ccc(OCCN4CCCCC4)cc3)c2c1,nt,nt,26.6,nt,i,nt
COc1ccc2c(C#CCCO)c(-c3ccc(S(C)(=O)=O)cc3)sc2c1,i,i,30.4,i,i,i
Cc1ccc2c(CC(=O)N3CCN(S(=O)(=O)c4ccc5c(c4)OCCO5)CC3)coc2c1,i,i,27,i,57,nt
CC(C)C(C)(C#N)NC(=O)CSc1nc2scc(-c3ccco3)c2c(=O)n1-c1ccccc1 (configuration not stated),i,i,25,i,30,93
CCCCCNC(=O)C(c1ccc(-c2ccccc2)cc1)n1c(=O)c(-c2ccccc2)nc2ccccc21 (configuration not stated),i,nt,i,nt,nt,nt
Cc1cc(NS(=O)(=O)c2ccc(NC(=O)/C=C/c3ccccc3)cc2)nc(C)n1,i,i,i,i,nt,nt
CNC[C@H]1Oc2ccc(NS(C)(=O)=O)cc2CC(=O)N(C)C[C@@H]1C,i,nt,nt,nt,nt,nt
COc1ccc2sc(-c3ccc(S(C)(=O)=O)cc3)c(C#CCO)c2c1,i,i,i,i,nt,nt
COc1ccc(/C=C/C(=O)c2ccccn2)cc1,i,i,i,i,nt,nt
CCNC(=O)C[C@@H]1CC[C@H]2[C@H](COc3ccc(NC(=O)Nc4cccc(C)c4)cc3C(=O)N2C)O1,i,nt,nt,nt,nt,nt
Cc1noc(C)c1NC(=O)N[C@H]1C=C[C@H](CC(=O)NCCCN(C)C)O[C@H]1CO,i,nt,nt,nt,nt,nt
Cc1ccc(-n2c(-c3ccc(Cl)cc3)n[nH]c2=S)c(C)c1,i,i,i,i,nt,nt
C[C@@H]1CCCCO[C@H](CN(C)Cc2ccc(C(F)(F)F)cc2)[C@@H](C)CN([C@@H](C)CO)C(=O)c2cc(NS(=O)(=O)c3ccc(F)cc3)ccc2O1,i,nt,nt,nt,nt,nt
SMILES,FN deposit inh,APOBEC3A inh,ABHD5 PLIN5 PPI,A3G deaminase,ABHD5-PLIN5 conf,HNF4 counter
COc1ccc(C(=O)c2c(C)c3ccccc3n2CC(O)CNC(C)C)cc1 (configuration not stated),i,i,26.4,i,i,i
O=S(=O)(c1cccc(F)c1)N1CC[C@@H]2[C@H]1c1cc(-c3cccc(F)c3)ccc1N[C@@H]2CO,i,nt,nt,nt,nt,nt
CSCCC(NC(=O)c1ccco1)C(=O)NNC(=O)c1n[nH]c(=O)c2ccccc12 (configuration not stated),i,i,66.2,i,i,i
CO[C@@H]1CN(C)C(=O)c2cc(NC(=O)C3CCCC3)ccc2OC[C@H](C)N(C)C[C@H]1C,i,nt,nt,nt,nt,nt
CCC(=O)N1C[C@H](C)[C@@H](OC)CN(C)C(=O)c2ccc(NC(=O)c3cnccn3)cc2OC[C@H]1C,i,nt,nt,nt,nt,nt
CC(C)C[C@H](N)c1nnc(S(=O)(=O)Cc2cccc(F)c2)o1,nt,i,38.0,i,42.3,75.9
CC1OC(CC(=O)O)CC2=C1C(=O)c1c(O)cccc1C2=O (configuration not stated),59,nt,99,nt,i,i
CCC(=O)N(C)C[C@@H]1Oc2ncc(-c3ccc(C)cc3)cc2C(=O)N([C@H](C)CO)C[C@@H]1C,i,nt,nt,nt,nt,nt
Cc1cc(C(=O)Nn2c(C)nc3ccccc3c2=O)ccc1[N+](=O)[O-],i,i,i,i,nt,nt
CCCNC(=O)C[C@@H]1CC[C@@H]2[C@H](COc3ccc(NC(=O)c4ccc(C(F)(F)F)cc4)cc3C(=O)N2C)O1,i,nt,nt,nt,nt,nt
C[C@@H]1CCCCO[C@H](CN(C)C(=O)C2CCCCC2)[C@H](C)CN([C@@H](C)CO)C(=O)c2cc(NC(=O)Nc3ccccc3)ccc2O1,i,nt,nt,nt,nt,nt
CO[C@@H]1CN(C)C(=O)c2cc(NC(C)=O)ccc2OC[C@H](C)N(C(=O)C2CCCCC2)C[C@H]1C,i,nt,nt,nt,nt,nt
CC(/C=C/c1cccc([N+](=O)[O-])c1)=N/NC(=O)c1cccnc1,i,i,28.9,i,i,15.7
COc1cccc2sc(N(CCCN(C)C)C(=O)COc3ccc(Cl)cc3)nc12,i,i,28.7,i,23.1,i
O=C(c1ccc2ccccc2c1)N1CCN(S(=O)(=O)/C=C/c2ccccc2)CC1,i,i,i,i,nt,nt
O=C(NC1CCCCC1)C(C1CC1)n1c(=O)c(-c2ccccc2)nc2ccccc21 (configuration not stated),i,nt,i,nt,nt,nt
CC1=C(C)CS(=O)N(S(=O)(=O)c2ccc(Cl)cc2)C1 (configuration not stated),nt,i,80,i,93,109
CCC[C@@H](CN1CCC[C@H]1CN1C(N)=NC[C@@H]1Cc1ccccc1)N1C[C@@H]([C@H](C)CC)N(CCc2ccc(Cl)c(Cl)c2)C1=N,nt,i,25.7,i,i,i
O=C(O)c1ccc(/C=C2\COc3ccccc3C2=O)cc1,i,i,32,i,84,78
C[C@@H]1CN([C@@H](C)CO)C(=O)c2cc(NC(=O)CCCN(C)C)ccc2O[C@H]1CN(C)C(=O)Nc1cccc2ccccc12,i,nt,nt,nt,nt,nt
O=C(C1CC1)N1CC(=O)N2[C@H](CO)[C@@H](c3ccc(Br)cc3)[C@H]2C1,i,nt,nt,nt,nt,nt
C/C=C(/C)C(=O)Nc1cccc(C2=NOC3(C2)C[C@@H](C(N)=O)N(C(=O)[C@H]2CCC(=O)N2)C3)c1 (some centres not stated),i,i,i,i,nt,nt
CCNC(=O)C[C@H]1CC[C@@H]2[C@H](COC[C@H](O)CN2C(=O)Nc2cccc(OC)c2)O1,i,nt,nt,nt,nt,nt
